Only some compounds are listed: those with a hit (about 4.4% of all), similar ones and a draw of the others.
MsrA inh = bovine MsrA inhibition; purified bovine MsrA, absorbance read-out; inhibition, % at 15.5 µM; actives 0.75% (n = 360,000); in the data active means inhibition above about 4.5%
AHR act = activates the human aryl hydrocarbon receptor; actives 2.5% (n = 320,000); P35869; activation, % at 5 µM; AID 2796; AHR-responsive luciferase reporter cells, luminescence; in the data active means activation above about 47%
bovine MsrA act = activates bovine MsrA enzyme | purified bovine MsrA, absorbance read-out | activation, % at 10.6 µM | actives 0.3% (n = 360,000) | AID 602163; in the data active means activation above about 7.5%
HTR2A ag = mouse HTR2A agonism via beta-arrestin recruitment. P35363. CHO-K1 mHTR2A beta-arrestin complementation, luminescence; percent of 30 µM serotonin response. activation, % at 7.6 µM. actives 0.66% (n = 360,000). AID 624169;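 active means activation above a run cutoff, the mean activation of all tested compounds plus 3 SD, cut at about 14% in these data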
Target sequence (P35363 whole entry, looked up): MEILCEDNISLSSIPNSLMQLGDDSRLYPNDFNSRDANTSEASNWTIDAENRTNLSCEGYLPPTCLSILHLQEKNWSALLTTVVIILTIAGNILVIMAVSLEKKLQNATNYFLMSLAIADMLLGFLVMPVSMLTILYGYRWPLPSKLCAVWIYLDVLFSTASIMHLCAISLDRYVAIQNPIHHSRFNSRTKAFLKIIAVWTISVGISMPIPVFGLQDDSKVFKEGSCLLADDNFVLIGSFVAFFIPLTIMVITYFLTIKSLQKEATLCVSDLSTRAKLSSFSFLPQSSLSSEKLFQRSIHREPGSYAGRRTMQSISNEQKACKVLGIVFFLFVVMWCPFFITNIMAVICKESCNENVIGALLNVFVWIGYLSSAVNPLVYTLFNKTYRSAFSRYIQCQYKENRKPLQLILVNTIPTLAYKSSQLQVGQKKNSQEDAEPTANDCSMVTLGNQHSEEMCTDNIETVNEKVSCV
AI-2 QS mod = modulators of Vibrio harveyi AI-2 quorum sensing system | Vibrio harveyi JMH597 AI-2 luminescence/OD600 ratio, 9 h; active compounds read low; strain lacks LuxN and CqsS sensors; 0 = neutral-control median | activity change, % at 7.5 µM | actives 0.4% (n = 300,000); in the data active means activity change below about -75%, passing the limit was not always enough;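 further: luminescence divided by OD600 gain over 9 h not by final OD600 alone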
Tb MetRS inh = Trypanosoma brucei MetRS inhibition. purified T. brucei MetRS, ATP depletion, Kinase-Glo luminescence. inhibition, % at 11.9 µM. actives 0.4% (n = 360,000). AID 624268;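 active means inhibition above a per-plate cutoff of the control wells' mean inhibition plus 3 SD, cut at about 5.5% in these data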
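Assay system: T. brucei methionyl-tRNA synthetase, purified | Medium: HEPES buffer with MgCl2, KCl, DTT, spermine, BSA, pyrophosphatase | Compound: 11.9 µM single point | Incubation: 15 min enzyme-compound preincubation, 2 h reaction, 10 min detection, 25 °C | Measured by: Kinase-Glo luciferase luminescence reporting remaining unconsumed ATP | Measure: % inhibition normalized to control-well medians | Replication: Singlicate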
AHR act cf = confirmation of human aryl hydrocarbon receptor activators; AID 2845; shares compounds with AHR act; actives 87% (n = 2,300); human cells, AHR-responsive luciferase reporter, luminescence; activation, % at 9 µM; in the data active means activation above about 49%;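 further: HepG2 hepatoma cells carrying a DRE-driven firefly luciferase reporter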
PXR act counter = activates human PXR in AHR activator counter-screen. cell-based PXR reporter, luciferase luminescence. actives 88% (n = 2,300). AID 434939. shares compounds with AHR act. activation, % at 11.6 µM; in the data active means activation above about 11%;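 further: human hepatoma DPX-2 cells expressing full-length human PXR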
Of the large screens only hits and unclear results are named; the others gave an inactive call (follow-up assays come after a bar, where shown).

OCCSc1nc(-c2ccccc2)nc2ccc(F)cc12	AHR act 102 | AHR act cf 95 | PXR act counter 24
COc1cc(Cl)c(C)cc1NC(=O)c1ccccc1NC(=O)CN1CCOCC1	AHR act 101 | AHR act cf 103 | PXR act counter 92
O=C(N/N=C/c1ccc2cccc(OCc3ccccc3)c2n1)c1ccc(Cl)cc1	AHR act 99 | AHR act cf 70 | PXR act counter 13
CC(=O)c1ccc(NC(=O)c2cc(Cl)nc3ccccc23)cc1	AHR act 96 | AHR act cf 82
CC1=NN(c2ccc(Br)cc2)C(=O)/C1=C/c1ccc(-c2ccccc2C(=O)O)o1	none
C=C(C)CNC(=S)NN=C1c2ccccc2-c2ccccc21	AHR act 92.3 (no result: MsrA inh) | AHR act cf 87.5 | PXR act counter 55.3
Cc1ccc(NC(=O)c2ccsc2)cc1NS(C)(=O)=O	AHR act 83.8 (no result: MsrA inh) | AHR act cf 94.9 | PXR act counter 32.7
NC(=O)N/N=C/c1ccccc1OC(=O)c1cc2ccccc2oc1=O	none
Cc1ccc(SCC(=O)OCC(=O)N(C)C2CCS(=O)(=O)C2)cc1C (stereo not drawn)	none (no result: AI-2 QS mod)
CN(C)c1cc(O)c(C(=S)Nc2ccccc2)c(N(C)C)c1	AHR act 125.5 | AHR act cf 101.9 | PXR act counter 114.6
O=c1c2ccccc2cnn1-c1ccc(Cl)cc1	AHR act 133.5 | AHR act cf 116.9 | PXR act counter 47.1
COc1cc(OC)cc(-c2nnc(SCC(=O)N3CCCCC3)o2)c1	AHR act 82.8 | AHR act cf inactive | PXR act counter 71.6
Cc1sc(NC(=O)c2ccc(Cl)s2)c(C(N)=O)c1C	AHR act 97.7 | AHR act cf 123.3 | PXR act counter 24.3
Cc1ccc(C(=O)Nc2cc([N+](=O)[O-])ccc2C)cc1	none
Cc1cc(Nc2cc(F)c(F)c(F)c2)cc(=O)n1-c1cc(F)c(F)c(F)c1	none (no result: AHR act, bovine MsrA act, HTR2A ag, AI-2 QS mod, Tb MetRS inh)
N#Cc1cccc2c1-c1ccccc1/C2=N/NC(N)=S	AHR act 139.2 (no result: MsrA inh) | AHR act cf 117.0 | PXR act counter 44.5
O=[N+]([O-])c1cccc(-c2nnc(-c3ccccc3)o2)c1	none
COc1cccc2[nH]c3c(N4CCCC(C)C4)ncnc3c12 (stereo not drawn)	AHR act 81 | AHR act cf 97 | PXR act counter 69
C[C@]12Cc3ccccc3C1CC1=N[C@@H](c3ccc(C(F)(F)F)cc3)O[C@@]13C[C@@H]2C(=O)N3Cc1ccncc1 (stereo partly drawn)	none (no result: AHR act, bovine MsrA act, HTR2A ag, AI-2 QS mod, Tb MetRS inh)
CCCCCc1cc(=O)c2ccccc2o1	none (no result: AI-2 QS mod)
C[C@H](NC(=O)[C@@H]1CSC2c3ccccc3C(=O)N21)C(=O)NCCc1ccccc1 (stereo partly drawn)	AHR act 124 | AHR act cf 107 | PXR act counter 59
CCCC(=O)NCCCc1nc2ccccc2[nH]1	none
CCOC(=O)C1=CCN(S(C)(=O)=O)C1c1ccc(Cl)cc1 (stereo not drawn)	none (no result: AHR act, bovine MsrA act, HTR2A ag, AI-2 QS mod, Tb MetRS inh)
O=C(NC(=S)Nc1ccccc1N1CCCC1)c1ccco1	AHR act 168.5 | AHR act cf 123.7 | PXR act counter 30.5
Cc1ccc(-n2c(C)cc(/C=C3\NC(=O)NC3=O)c2C)c(C)c1	none
COc1ccccc1-c1cn(-c2ccccc2)c(=S)[nH]1	AHR act 112.0 | AHR act cf 108.7 | PXR act counter 105.1
CCN(CC)c1ccc(C=C2C(=O)OC3(CCCCC3)OC2=O)cc1	none
O=C(COc1ccc2ccccc2c1)N/N=C/C1CC=CCC1 (stereo not drawn)	AHR act 85 | AHR act cf inactive | PXR act counter 12
COc1ccccc1C(=O)Nc1ccc(N2CCCCC2)cc1	AHR act 88 | AHR act cf 99
CC(=O)NNC(=O)CN1C(=O)/C(=C/c2ccccc2)SC1=S	none
CCOc1ccc(NC(=O)c2[nH]c(C)c(C(C)=O)c2C)cc1	none
O=C(Nc1nc(-c2cccs2)cs1)c1ccc(Cl)cc1	AHR act 129.0 | AHR act cf 123.4 | PXR act counter 35.6
Brc1ccccc1/C=N/Nc1ccc2ccccc2n1	AHR act 94 | AHR act cf 131 | PXR act counter 14
